Measurements pooled from the literature.
Compare with care: the assays were run in different laboratories.
Cell line: A549
Read-out: cell growth or viability

`COc1ccc(-c2nc(NN=C3C(=O)Nc4ccc(F)cc43)c3ccccc3n2)cc1OC` has an inhibition of 4.9% (30 µM).
With `CCn1cc(C(=O)O)c(=O)c2cc(F)c(N3CCNCC3)cc21` the GI50 was greater than 80 µg/mL (SRB; 48 h).
For `COc1cccc2c1C(=O)c1c(O)c3c(c(O)c1C2=O)C[C@@](O)(C(=O)CO)C[C@@H]3O[C@H]1C[C@H](N)[C@H](O)[C@H](C)O1`, the GI50 was 5.66 µM (MTT; 72 h).
`CC(C)=CCC[C@](C)(O)[C@H]1CC[C@]2(C)[C@@H]1[C@H](O)C[C@@H]1[C@@]3(C)CC[C@H](O[C@@H]4O[C@H](CO)[C@@H](O)[C@H](O)[C@H]4O[C@@H]4O[C@H](CO)[C@@H](O)[C@H](O)[C@H]4O)C(C)(C)[C@@H]3CC[C@]12C` has an IC20 of greater than 100 µM (MTT; 72 h).
The inhibition of `O=C(CN1C(=O)/C(=C/c2ccc(C(F)(F)F)cc2)SC1=S)Nc1ccccc1` is reported as 27.8% (MTT; 10 µM).
`CC1=C(C(=O)OC(C)C)C(c2cccc([N+](=O)[O-])c2)C(C(=O)OC2CN(C(c3ccccc3)c3ccccc3)C2)=C(N)N1` (centres unmarked) has a viability of less than 50% (CCK-8; 100 µM, 72 h).
`O=C(CN1C(=O)/C(=C/c2ccccn2)SC1=S)Nc1ccccc1` has an inhibition of 32.6% (MTT; 10 µM).
`COC(=O)C1=C(C)NC(C)=C(C(=O)OCCN(C)Cc2ccccc2)C1c1cccc([N+](=O)[O-])c1` (centres unmarked) has a viability of less than 50% (CCK-8; 100 µM, 72 h).
With `C=C(c1ccc(C(=O)O)cc1)c1cc2c(cc1C)C(C)(C)CCC2(C)C` the EC50 was 58 µM (MTT; 72 h).
With `Cn1c(=O)c(NN=C2C(=O)Nc3ccc(Cl)cc32)nc2ccccc21` the inhibition was 27.1% (30 µM).
The inhibition of `COc1cccc(NC(=O)CN2C(=O)/C(=C/C3CC3)SC2=S)c1` is reported as 17.2% (MTT; 10 µM).
`CC/C(=C(\c1ccccc1)c1ccc(OCCN(C)C)cc1)c1ccccc1` has an EC90 of 26.1 µM (ATP luminescence; 72 h).
`COc1ccc2c(c1)C(=NNc1ncnc3cc(OC)c(OC)cc13)C(=O)N2` has an inhibition of -10.4% (10 µM).
For `COc1cccc(NC(=O)CN2C(=O)/C(=C/c3ccccc3)SC2=S)c1`, the inhibition was 26.3% (MTT; 10 µM).
The EC50 of `CN1C[C@H](C(=O)N[C@]2(C)O[C@@]3(O)[C@@H]4CCCN4C(=O)[C@H](Cc4ccccc4)N3C2=O)C[C@@H]2c3cccc4[nH]cc(c34)C[C@H]21` is reported as 43 µM (MTT; 72 h).
For `COC(C)(C)CCC[C@](C)(O)[C@H]1CC[C@]2(C)[C@@H]1[C@H](O)C[C@@H]1[C@@]3(C)CC[C@H](O)C(C)(C)[C@@H]3CC[C@]12C`, the IC80 was 35.9 µM (MTT; 72 h).
`O=C(CN1C(=O)/C(=C/C2CC2)SC1=S)Nc1ccccc1` gave an inhibition of 28.9% (MTT; 10 µM).
`CNS(=O)(=O)Nc1nccc(Cc2c(C)c3ccc(Oc4ncccn4)cc3oc2=O)c1F` gave a GI50 of 5.07 µM (CCK-8).
With `O=C(CN1C(=O)/C(=C/c2ccc(F)cc2)SC1=S)Nc1ccccc1` the inhibition was 27.6% (MTT; 10 µM).
`COc1ccc2c(c1)C(=NNc1nnc(Cc3ccccc3)c3ccccc13)C(=O)N2` gave an inhibition of 13.5% (30 µM).
